Series [1] deals with Vero. Kind of series: Cytotoxicity against african green monkey Vero cells after 48 hrs by neutral red assay. The class given is cell-based. The settings on record: chlorocebus sabaeus. The essentials: (§1)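 Mammalian cell cytotoxicity was measured as IC50 in Vero (monkey kidney fibroblasts), LLC-PK11 (pig kidney epithelial) and HepG2 (human hepatoma) cells. The highest concentration tested was 60 μM. Values are the mean of two independent experiments ± SD.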

Series [2] relates to Plasmodium falciparum. Kind of series: Antiplasmodial activity against chloroquine-resistant Plasmodium falciparum W2 infected in red blood cells up to 19 uM after 72 hrs by parasitic LDH assay. The class given is functional, organism-based. An outline of the steps:
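In vitro P. falciparum growth inhibition (D6 CQ-sensitive clone; W2 CQ-resistant clone). IC50 is the concentration giving 50% growth inhibition. Values are the average of two independent experiments ± SD. Highest concentration tested 19 μM.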

A short description of series [3]: Selectivity index, ratio of IC50 for african green monkey Vero cells to IC50 for chloroquine-sensitive Plasmodium falciparum D6. The series is classed as toxicity, cell-based. Conditions: read-out: Ratio IC50. An outline of the steps: (§2)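 SI is the IC50 for cytotoxicity to Vero cells (monkey kidney fibroblasts) divided by the antimalarial IC50 against the named P. falciparum clone. Cytotoxicity was tested up to 60 μM.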

In the next series the test system is HepG2. Kind of series: Cytotoxicity against human HepG2 cells up to 60 uM after 48 hrs by neutral red assay. The series is classed as cell-based. Conditions: hepg2, 48 h. The essentials: as §1
Series [4] relates to Plasmodium berghei. Kind of series: Antimalarial activity Plasmodium berghei infected in mouse assessed as cure from infection at 10 mg/kg, po administered QD for 3 days measured on day 28. On the set-up: dose 10 mg/kg. The series is classed as functional, organism-based. The essentials:
(§3)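 P. berghei-infected mice, 5 per group, dosed by oral gavage once daily on days 0, 1 and 2 postinfection, with a vehicle control arm. Mice were followed to day 28 postinfection for apparent toxicity, parasitemia and survival. Parasitemia suppression is expressed against mean vehicle-control parasitemia set as 100%, and cure is the number cured per 5 mice.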

Series [5] concerns Mus musculus. Kind of series: Toxicity in mouse infected with Plasmodium berghei assessed as host survival at 10 mg/kg, po administered QD for 3 days measured on day 28. The series is classed as organism-based. On the set-up: dose 10 mg/kg, route oral. Conditions: in vivo, 72 h.
Series [6] deals with Plasmodium berghei. Kind of series: Antimalarial activity against Plasmodium berghei infected in mouse assessed as suppression in parasitemia at 3.3 mg/kg, po administered QD for 3 days measured on day 7 relative to control. The series is classed as functional. The essentials:
as §3

Series [7] concerns Mus musculus. Kind of series: Toxicity in mouse infected with Plasmodium berghei assessed as host survival at 30 mg/kg, po administered QD for 3 days measured on day 28. The class given is organism-based. On the set-up: dose 30 mg/kg, route oral. Conditions: in vivo, 72 h.
For series [8], the system named is Plasmodium berghei. Kind of series: Antimalarial activity against Plasmodium berghei infected in mouse assessed as suppression in parasitemia at 30 mg/kg, po administered QD for 3 days measured on day 5 relative to control. The class given is functional. The essentials: as §3
Series [9] can be described thus: Cytotoxicity against pig LLC-PK11 cells up to 60 uM after 48 hrs by neutral red assay. The settings on record: llc-pk11, 48 h. The class given is cell-based, Sus scrofa. The essentials: as §1
For series [10], the system named is Plasmodium falciparum. Description: Ratio of chloroquine IC50 to compound IC50 for chloroquine-sensitive Plasmodium falciparum D6. The series is classed as functional.
Series [11] has as its system Plasmodium falciparum. Description: Ratio of chloroquine IC50 to compound IC50 for chloroquine-resistant Plasmodium falciparum W2. The class given is functional.
The test system of series [12] is Plasmodium falciparum. Kind of series: Antiplasmodial activity against chloroquine-resistant Plasmodium falciparum W2 infected in red blood cells after 72 hrs by parasitic LDH assay. The series is classed as functional, organism-based. Conditions: W2, 72 h.
Series [13] concerns Plasmodium berghei. Description: Antimalarial activity Plasmodium berghei infected in mouse assessed as mean survival time at 30 mg/kg, po administered QD for 3 days (reference value: 15.2 days). The class given is functional.
Series [14] deals with Plasmodium berghei. Description: Antimalarial activity Plasmodium berghei infected in mouse assessed as cure from infection at 3.3 mg/kg, po administered QD for 3 days measured on day 28. On the set-up: dose 3.3 mg/kg. The series is classed as functional, organism-based. The essentials: as §3
The subject of series [15] is Plasmodium falciparum. Kind of series: Ratio of artemesin IC50 to compound IC50 for chloroquine-sensitive Plasmodium falciparum D6. The series is classed as functional.
In series [16] the test system is Plasmodium berghei. Description: Antimalarial activity against Plasmodium berghei infected in mouse assessed as suppression in parasitemia at 10 mg/kg, po administered QD for 3 days measured on day 5 relative to control. The class given is functional. An outline of the steps: as §3
Series [17] relates to Mus musculus. Description: Toxicity in mouse infected with Plasmodium berghei assessed as host survival at 3.3 mg/kg, po administered QD for 3 days measured on day 28. The class given is organism-based. On the set-up: dose 3.3 mg/kg, route oral. The settings on record: in vivo, 72 h.
Series [18] has as its system Plasmodium berghei. Kind of series: Antimalarial activity against Plasmodium berghei infected in mouse assessed as suppression in parasitemia at 30 mg/kg, po administered QD for 3 days measured on day 7 relative to control. The class given is functional. The essentials: as §3
Series [19] concerns Plasmodium berghei. Description: Antimalarial activity Plasmodium berghei infected in mouse assessed as mean survival time at 3.3 mg/kg, po administered QD for 3 days (reference value: 15.2 days). The class given is functional.
Series [20] deals with Plasmodium berghei. Kind of series: Antimalarial activity Plasmodium berghei infected in mouse assessed as cure from infection at 30 mg/kg, po administered QD for 3 days measured on day 28. The series is classed as functional. The essentials:
as §3

Series [21] can be described thus: Selectivity index, ratio of IC50 for african green monkey Vero cells to IC50 for chloroquine-resistant Plasmodium falciparum W2. The series is classed as toxicity, cell-based. The settings on record: read-out: Ratio IC50. The essentials: as §2
Series [22] deals with Plasmodium berghei. Description: Antimalarial activity against Plasmodium berghei infected in mouse assessed as suppression in parasitemia at 3.3 mg/kg, po administered QD for 3 days measured on day 5 relative to control. The series is classed as functional. An outline of the steps:
as §3

Series [23] relates to Plasmodium berghei. Kind of series: Antimalarial activity against Plasmodium berghei infected in mouse assessed as suppression in parasitemia at 10 mg/kg, po administered QD for 3 days measured on day 7 relative to control. The class given is functional. The essentials:
as §3

In series [24] the test system is Plasmodium falciparum. Description: Antiplasmodial activity against chloroquine-sensitive Plasmodium falciparum D6 infected in red blood cells after 72 hrs by parasitic LDH assay. The series is classed as functional, organism-based. The settings on record: D6, 72 h.
In series [25] the test system is Plasmodium berghei. Description: Antimalarial activity Plasmodium berghei infected in mouse assessed as mean survival time at 10 mg/kg, po administered QD for 3 days (reference value: 15.2 days). The class given is functional.
The subject of series [26] is Vero. Description: Cytotoxicity against african green monkey Vero cells up to 60 uM after 48 hrs by neutral red assay. The series is classed as cell-based. The settings on record: chlorocebus sabaeus. An outline of the steps:
as §1

Series [27] has as its system Plasmodium berghei. Description: Antimalarial activity against Plasmodium berghei infected in mouse assessed as suppression in parasitemia at 100 mg/kg, po administered QD for 3 days measured on day 7 relative to control. The series is classed as functional. The essentials:
as §3

Series [28] relates to Mus musculus. Description: Toxicity in mouse infected with Plasmodium berghei assessed as host survival at 100 mg/kg, po administered QD for 3 days measured on day 28. The series is classed as organism-based. More on the design: dose 100 mg/kg, route oral. Conditions: in vivo, 72 h.
Series [29] deals with Plasmodium berghei. Description: Antimalarial activity Plasmodium berghei infected in mouse assessed as mean survival time at 100 mg/kg, po administered QD for 3 days (reference value: 15.2 days). The series is classed as functional.
Series [30] deals with Plasmodium berghei. Kind of series: Antimalarial activity against Plasmodium berghei infected in mouse assessed as suppression in parasitemia at 100 mg/kg, po administered QD for 3 days measured on day 5 relative to control. The series is classed as functional. An outline of the steps:
as §3

In series [31] the test system is Plasmodium berghei. Kind of series: Antimalarial activity Plasmodium berghei infected in mouse assessed as cure from infection at 100 mg/kg, po administered QD for 3 days measured on day 28. The class given is functional, organism-based. More on the design: dose 100 mg/kg. The essentials: as §3

pIC50: −log10 of the molar value. Calls of active or inactive are those of the source. No cut-off for these calls is given here.

In turn, `CCc1nc(N)nc(N)c1-c1ccc(Cl)cc1` [PYRIMETHAMINE] showed a pIC50 with Vero [1] of 4.74. Besides, the result in the series on Plasmodium falciparum [2] was inactive. For the same molecule, in series [3], the selectivity ratio came to 1820.

As to `Cc1cc(NCCNc2ccnc3cc(Cl)ccc23)nc(N2CCN(C)CC2)n1`, the Activity result was “Non-toxic” with HepG2; “Toxic” in the series on Mus musculus [5]; 35.2% in the series with Plasmodium berghei [6]; “Non-toxic” in the series with Mus musculus [7]; 100% with Plasmodium berghei [8]; “Non-toxic” in series [9]. The Activity was 97% in the series with Plasmodium berghei [16]; “Toxic” in the series on Mus musculus [17]; 100% in the series with Plasmodium berghei [18]; 80% in the series on Plasmodium berghei [20]; 23.5% in the series on Plasmodium berghei [22]; 2% in the series on Plasmodium berghei [23]. Moreover, the Activity result in the series with Vero [26] is reported as “Non-toxic”. Also, the result with Plasmodium berghei [4] and in the series with Plasmodium berghei [14] was inactive. Also, the results for the “Ratio IC50” value with Plasmodium falciparum [10], in the series on Plasmodium falciparum [11] and with Plasmodium falciparum [15] were 6, 6 and 2, respectively. The values for the pIC50 with Plasmodium falciparum [12] and in the series with Plasmodium falciparum [24] were 7.52 and 8.30, respectively. The MST in the series on Plasmodium berghei [13] is 28 days; in the series on Plasmodium berghei [19] it was 19.2 days; in the series with Plasmodium berghei [25], 21.4 days. Moreover, the selectivity ratio in [3] was > 12000; in [21], > 2000.

In the case of `CCN(CC)CCCC(C)Nc1ccnc2cc(Cl)ccc12` (stereo unspecified) [CHLOROQUINE], the Activity entry in the series on HepG2 was “Non-toxic”; in the series with Plasmodium berghei [27], 100%; with Mus musculus [28], “Non-toxic”; in series [9], “Non-toxic”; in the series on Plasmodium berghei [30], 100%; with Vero [26], “Non-toxic”. In the series on Plasmodium berghei [29], the MST is 28 days. In the series on Plasmodium berghei [31], the result was inactive.

For the molecule `CCN1CCN(c2nc(C)cc(NCCCNc3ccnc4cc(Cl)ccc34)n2)CC1`, the Activity entry with HepG2 is reported as “Non-toxic”; in the series with Mus musculus [5] it was “Toxic”; with Plasmodium berghei [6], 19.1%; in the series with Mus musculus [7], “Non-toxic”; with Plasmodium berghei [8], 100%; in series [9], “Non-toxic”. The Activity with Plasmodium berghei [16] is reported as 73.9%; in the series with Mus musculus [17], “Toxic”; in the series with Plasmodium berghei [18], 100%; in the series on Plasmodium berghei [20] it was 20%; in the series on Plasmodium berghei [22] it was 20.1%; in the series with Plasmodium berghei [23], 27.1%. Besides, in the series on Vero [26], the Activity result is “Non-toxic”. The result with Plasmodium berghei [4] and in the series on Plasmodium berghei [14] was inactive. Besides, the figures for the “Ratio IC50” value in the series on Plasmodium falciparum [10], in the series with Plasmodium falciparum [11] and in the series on Plasmodium falciparum [15] were 6, 6 and 2, respectively. For the same molecule, the negative logarithm of the IC50 (pIC50) in the series on Plasmodium falciparum [12] is 7.22; in the series on Plasmodium falciparum [24] it was 8.22. In addition, the MST is 27.2 days in the series with Plasmodium berghei [13], 20.2 days with Plasmodium berghei [19] and 15.2 days in the series with Plasmodium berghei [25]. Further, the selectivity ratio is > 10000 in series [3] and > 1000 in [21].

A word on the pIC50: it is −log10 of the IC50, conventionally taken in molar units.

The record behind these values is ChEMBL document CHEMBL2086283, “Novel 4-aminoquinoline-pyrimidine based hybrids with improved in vitro and in vivo antimalarial activity” (ACS Med Chem Lett, 2012).
